Results gathered from unrelated publications.
Compare with care: the assays were run in different laboratories. Converted amounts (≈) assume the structure as drawn.

| Compound | organism | test | test system | conditions | quantity | result |
| --- | --- | --- | --- | --- | --- | --- |
| O=C(Nc1ccccc1-c1ccc(F)c(F)c1)c1nccnc1C(F)(F)F | Alternaria solani | microbial growth | – | – | EC50 | 0.15 µg/mL (≈ 0.395 µM) |
| Cc1ccc(S(=O)(=O)Nc2nc3ccccc3nc2Nc2ccc3nsnc3c2)cc1 | Staphylococcus aureus | microbial growth | NCTC8325 | – | MIC | > 30 µM |
| O=C1C=C(OCc2cn(-c3ccc(F)cc3)nn2)C(=O)c2ccccc21 | Escherichia coli | microbial growth, broth dilution | ATCC25922 | – | IC50 | 165 µg/mL (≈ 472 µM) |
| Cc1cnc(NC(=O)Nc2cc(Br)c(C)cc2OC[C@@H]2CNCCO2)cn1 | Staphylococcus aureus | microbial growth | NCTC8325 | – | MIC | > 30 µM |
| O=C(O)c1ccc(-n2cc(COC3=CC(=O)c4ccccc4C3=O)nn2)cc1 | Escherichia coli | microbial growth, broth dilution | ATCC25922 | – | IC50 | 22.6 µg/mL (≈ 60.1 µM) |
| Cc1ccc2nc(-n3nc(CC(C)C)c4c3-c3ccccc3C4=O)sc2c1 | Staphylococcus aureus | microbial growth, well diffusion | NCIM5021 | 250 µg/mL | inhibition zone | 11 mm |
| O=C(O)CN1C(=O)/C(=C/c2ccc(-c3ccc(N(c4ccccc4)c4ccccc4)cc3)cc2)NC1=S | Micrococcus luteus | microbial killing, broth dilution | ATCC10240 | – | MBC | 31.3 µg/mL (≈ 61.9 µM) |
| COc1cc(Nc2c(C#N)cnc3cc(OCCCN4CCN(C)CC4)c(OC)cc23)c(Cl)cc1Cl | Staphylococcus aureus | microbial growth | NCTC8325 | – | MIC | > 30 µM |
| O=C1NC(=S)S/C1=C\c1ccc(-c2ccc(N(c3ccccc3)c3ccccc3)cc2)c2ccccc12 | Micrococcus luteus | microbial killing, broth dilution | ATCC10240 | – | MBC | > 1000 µg/mL |
| N#CC1(c2ccc(NC(=O)c3cccnc3NCc3ccncc3)cc2)CCCC1 | Staphylococcus aureus | microbial growth | NCTC8325 | – | MIC | > 30 µM |
| O=C1NC(=S)N/C1=C\c1c2ccccc2c(-c2ccc(N(c3ccccc3)c3ccccc3)cc2)c2ccccc12 | Micrococcus luteus | microbial killing, broth dilution | ATCC10240 | – | MBC | > 1000 µg/mL |
| O=C(Nc1ccc(Cl)c(C(F)(F)F)c1)Nc1ccc2ccccc2c1 | Staphylococcus aureus | microbial growth | NCTC8325 | 24 h | MIC | 0.7 µM (≈ 0.255 µg/mL) |
| CCCCS(=O)(=O)Oc1cc(C(C)C)ccc1C | Escherichia coli | microbial growth, broth dilution | ATCC25922 | – | IC50 | 156 µg/mL (≈ 578 µM) |
| FC1(F)Oc2ccc(NCc3ccc(Cl)c(C(F)(F)F)c3)cc2O1 | Staphylococcus aureus | microbial growth | NCTC8325 | – | MIC | 30 µM (≈ 11 µg/mL) |
| Cc1nn(-c2nc3ccc(Cl)cc3s2)c2c1C(=O)c1ccccc1-2 | Staphylococcus aureus | microbial growth, well diffusion | NCIM5021 | 125 µg/mL | inhibition zone | 10 mm |
| Cc1ccc(NC(=O)c2ccc(CN3CCN(C)CC3)cc2)cc1Nc1nccc(-c2cccnc2)n1 | Staphylococcus aureus | microbial growth | NCTC8325 | – | MIC | > 30 µM |
| CC(C)c1nn(-c2nc3ccc(Cl)cc3s2)c2c1C(=O)c1ccccc1-2 | Staphylococcus aureus | microbial growth, well diffusion | NCIM5021 | 250 µg/mL | inhibition zone | 11 mm |
| O=C1NC(=S)N/C1=C\c1ccc(-c2ccc(N(c3ccccc3)c3ccccc3)cc2)c2ccccc12 | Staphylococcus aureus | microbial killing, broth dilution | ATCC6538 | – | MBC | > 1000 µg/mL |
| Cc1nn(-c2nc3ccc(Br)cc3s2)c2c1C(=O)c1ccccc1-2 | Staphylococcus aureus | microbial growth, well diffusion | NCIM5021 | 500 µg/mL | inhibition zone | 12 mm |
| O=C(O)CN1C(=O)/C(=C/c2ccc(-c3ccc(N(c4ccccc4)c4ccccc4)cc3)cc2)SC1=S | Micrococcus luteus | microbial killing, broth dilution | ATCC10240 | – | MBC | 31.3 µg/mL (≈ 59.9 µM) |
| COc1cc2c(Oc3ccc(NC(=O)C4(C(=O)Nc5ccc(F)cc5)CC4)cc3F)ccnc2cc1OCCCN1CCOCC1 | Staphylococcus aureus | microbial growth | NCTC8325 | – | MIC | > 30 µM |
| CC(C)Cc1nn(-c2nc3ccc(Cl)cc3s2)c2c1C(=O)c1ccccc1-2 | Staphylococcus aureus | microbial growth, well diffusion | NCIM5021 | 125 µg/mL | inhibition zone | 10 mm |
| O=C(O)c1ccc(-n2cc(COc3cccc4cccnc34)nn2)cc1 | Escherichia coli | microbial growth, broth dilution | ATCC25922 | – | IC50 | 108 µg/mL (≈ 313 µM) |
| O=C1NC(=S)S/C1=C\c1c2ccccc2c(-c2ccc(N(c3ccccc3)c3ccccc3)cc2)c2ccccc12 | Micrococcus luteus | microbial killing, broth dilution | ATCC10240 | – | MBC | > 1000 µg/mL |
| Cc1ccc2nc(-n3nc(C(C)C)c4c3-c3ccccc3C4=O)sc2c1 | Staphylococcus aureus | microbial growth, well diffusion | NCIM5021 | 125 µg/mL | inhibition zone | 12 mm |
| O=C1NC(=S)N/C1=C\c1ccc(-c2ccc(N(c3ccccc3)c3ccccc3)cc2)cc1 | Micrococcus luteus | microbial killing, broth dilution | ATCC10240 | – | MBC | > 1000 µg/mL |
| O=[N+]([O-])c1ccc(S(=O)(=O)Oc2cccc3cccnc23)cc1 | Escherichia coli | microbial growth, broth dilution | ATCC25922 | – | IC50 | 215 µg/mL (≈ 650 µM) |
| COc1ccc2nc(-n3nc(CC(C)C)c4c3-c3ccccc3C4=O)sc2c1 | Staphylococcus aureus | microbial growth, well diffusion | NCIM5021 | 500 µg/mL | inhibition zone | 12 mm |
| Cc1ccc(C(C)C)cc1OCc1cn(-c2ccc(F)cc2)nn1 | Escherichia coli | microbial growth, broth dilution | ATCC25922 | – | IC50 | 1580 µg/mL (≈ 4860 µM) |
| [H]/N=C(/N)N[C@H]1[C@H](O)[C@@H](O)[C@H](O[C@@H]2O[C@@H](C)[C@](O)(C=O)[C@H]2O[C@@H]2O[C@@H](CO)[C@H](O)[C@@H](O)[C@@H]2NC)[C@@H](N/C(N)=N\[H])[C@@H]1O | Staphylococcus aureus | microbial growth, well diffusion | NCIM5021 | 1000 µg/mL | inhibition zone | 30 mm |
